Measured values from different studies.
Lines come from different studies, so protocols differ.
Observed: enzyme activity
CYP2C8: Cytochrome P450 2C8 (CYP2C8, Homo sapiens, UniProt P10632)
CYP2C9: Cytochrome P450 2C9 (CYP2C9, Homo sapiens, UniProt P11712)

Compound	target	assay	test system	setting	quantity	result
CON=C(N)c1ccc(-c2ccc(-c3ccc(C(N)=NOC)cc3)o2)cc1	CYP2C8	substrate	–	–	Km	2.6 µM
Nc1nc(N)c2nc(C(=O)NCc3cccc(C(F)(F)F)c3)cnc2n1	CYP2C9	inhibitor, luciferase	–	10 µM	inhibition	-17.1%
O=C(Nc1c2c(cc3c1CCC3)CCC2)NS(=O)(=O)/C=C/c1nccs1	CYP2C8	inhibitor	human, liver microsomes	2 µM, pH 7.4	inhibition	59.1%
Cc1cccc(F)c1N1CCC(N2Cc3cn(CC(C)(F)F)nc3N(Cc3ccccc3C(F)(F)F)C2=O)CC1	CYP2C8	inhibitor	human, liver microsomes	–	Ki	7 µM
Cc1nc2c([nH]1)c(=O)n(C)c(=O)n2Cc1ccco1	CYP2C9	inhibitor	human, liver microsomes	40 µM	inhibition	7%
CCN(Cc1cnc2nc(N)nc(N)c2n1)c1ccc(C(=O)N2CCC(C(=O)OC)CC2)cc1	CYP2C9	inhibitor, luciferase	–	10 µM	inhibition	-2.93%
CCc1nc2c(C)cc(N3CCN(CC(=O)N4CC(O)C4)CC3)cn2c1N(C)c1nc(-c2ccc(F)cc2)c(C#N)s1	CYP2C8	inhibitor	–	–	kinact	0.000588 s⁻¹
CC1(CO)C(O[C@@H]2O[C@H](C(=O)O)[C@@H](O)[C@H](O)[C@H]2O)CC[C@@]2(C)C1CC[C@]1(C)C2CC=C2[C@H]3CC(C)(C)[C@H](O)[C@@H](O)[C@]3(CO)[C@H](O)C[C@]21C (stereo partly drawn)	CYP2C8	inhibitor, mass spectrometry	human, liver microsomes	–	IC50	> 90 µg/mL
CCc1cc(/C(C)=N/OCc2ccc(C3CCCCC3)c(C(F)(F)F)c2)ccc1CN1CC(C(=O)O)C1	CYP2C8	inhibitor	human, liver microsomes	200 µM, 20 min	inhibition	17%
